A selection: hits, their analogues and other compounds. The true share with any hit is near 1.7%.
Scp-1 inhibitor = blocks human Scp-1 phosphatase activity | hit rate 0.88% among 340,000 | inhibition, % at 20 µM | Recombinant Scp1, phosphopeptide, malachite green phosphate absorbance | Q9GZU7;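 active means inhibition above about 50% at 20 µM, limit read from the data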
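Material – SCP-1 phosphatase catalytic domain, residues 76-261 · Buffer or medium – Acidic Tris acetate buffer with magnesium and detergent · Also added – Phospho 17-mer peptide substrate · Compound – single 20 µM dose, 1% DMSO · Times – 45 min room-temperature reaction, 5 min colour, 30 min stabiliser · Technique – Phosphate-binding colour reagent, absorbance read at 630 nm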
SUMO1-SIM PPI = SUMO1-SIM interaction modulation. P63165. SUMO1 binding to a labelled peptide, TR-FRET, 1 h. inhibition, % at 20 µM. hit rate 0.33% among 360,000. AID 602429; in the data active means inhibition above about 37%
DNMT1 block = blocks human DNA methyltransferase DNMT1. P26358. inhibition (reported as % activation of signal), % at 10 µM. DNMT1 molecular beacon, Hinp1I cleavage, fluorescence. hit rate 0.83% among 360,000; in the data active means inhibition above about 50%
STEP inh = inhibitors of human striatal-enriched phosphatase STEP. hit rate 0.25% among 360,000. inhibition, % at 20 µM. recombinant STEP, OMFP fluorogenic substrate, fluorescence. P54829;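 active means inhibition at 20 µM, scaled per plate between control wells, above about 37%, limit read from the data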
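Assay system: isolated STEP enzyme. Buffer or medium: pH 6.0 Bis-Tris with DTT and Tween 20. Also added: fluorogenic phosphatase substrate OMFP at 25 µM final. Dosing: 20 µM, 1% DMSO. Timing: 20 min reaction, room temperature, in the dark. Measured by: fluorescence intensity, excitation 480 nm, emission 540 nm. Evaluation: normalized % inhibition.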
LMPTP block = blocks human LMPTP phosphatase; P24666; inhibition, % at 20 µM; recombinant LMPTP-A, OMFP fluorogenic substrate, fluorescence intensity; AID 651560; hit rate 0.22% among 360,000;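 active means compounds that cut the enzyme signal by at least half of the control window in the single-dose screen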
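Test system – LMPTP-A phosphatase enzyme · Quantity – 0.625 nM LMPTP-A final · Reagent – OMFP substrate, 400 µM final · Dosing – one test concentration per compound, 20 µM, with 3% DMSO overall · Timing – 50 min enzyme reaction at room temperature, protected from light · Detection – fluorescence intensity · Controls – substrate-only low control, DMSO enzyme-plus-substrate high control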
Numbers stand for hits.

How did CCc1nnc(NC(=O)c2ccc(OC)cc2)s1 do in these assays?
Scp-1 inhibitor: inactive; SUMO1-SIM PPI: inactive; DNMT1 block: inactive; STEP inh: inactive; LMPTP block: inactive

Results for CCC[n+]1c(C)sc2c3c(ccc21)CCCC3 ?
Scp-1 inhibitor: 98; SUMO1-SIM PPI: inactive; DNMT1 block: inactive; STEP inh: inactive; LMPTP block: inactive

Results for CC1=C(C(=O)N(C)C)CC(CC(=O)NCc2cccc3ccccc23)C(=O)N1CCC1=CCCCC1 (stereo unspecified) ?
SUMO1-SIM PPI: inactive; DNMT1 block: inactive; STEP inh: inactive; LMPTP block: inactive

Results for COc1c(N2CCN(C(=S)NCc3ccccc3)C(C)C2)c(F)cc2c(=O)c(C(=O)O)cn(C3CC3)c12 (stereo unspecified) ?
Scp-1 inhibitor: inactive; SUMO1-SIM PPI: inactive; DNMT1 block: inactive; STEP inh: inactive; LMPTP block: 53

How did Cc1c(NC(=O)/C=C/c2ccc(S(=O)(=O)N3CCOCC3)cc2)c(=O)n(-c2ccccc2)n1C do in these assays?
Scp-1 inhibitor: inactive; SUMO1-SIM PPI: inactive; DNMT1 block: inactive; STEP inh: inactive; LMPTP block: inactive

What do the screens show for `COc1ccc(NC(=S)Nc2ccc3nsnc3c2)cc1`?
Scp-1 inhibitor: inactive; SUMO1-SIM PPI: 58.0; DNMT1 block: 64.3; STEP inh: inactive; LMPTP block: inactive

How did O=C(O)CCN1Cc2ccccc2C1=O do in these assays?
Scp-1 inhibitor: inactive; SUMO1-SIM PPI: inactive; DNMT1 block: inactive; STEP inh: inactive; LMPTP block: inactive

How did COc1cccc(CC(NC(C)=O)C(=O)NC2CCN(c3nc(C)cc(C)c3C#N)CC2)c1OC (stereo unspecified) do in these assays?
Scp-1 inhibitor: inactive; SUMO1-SIM PPI: inactive; DNMT1 block: inactive; STEP inh: inactive; LMPTP block: inactive

How did O=C1/C(=C\c2cc(Br)cc(Br)c2O)SC(=S)N1Cc1ccccc1 do in these assays?
Scp-1 inhibitor: inactive; SUMO1-SIM PPI: inactive; DNMT1 block: 65; STEP inh: inactive; LMPTP block: inactive

Results for COc1ccc(O)c(C(=O)c2cc(SCC(=O)O)c3nc4sc5c(c4c(=O)n3c2)CCCC5)c1 ?
Scp-1 inhibitor: inactive; SUMO1-SIM PPI: 42; DNMT1 block: inactive; STEP inh: inactive; LMPTP block: inactive

How did CCOc1ccc(S(=O)(=O)N2CCCCC2)cc1NC(=O)CN1C(=O)NC(C)(C2CC2)C1=O (stereo unspecified) do in these assays?
Scp-1 inhibitor: inactive; SUMO1-SIM PPI: inactive; DNMT1 block: inactive; STEP inh: inactive; LMPTP block: inactive

Results for Cc1ccc(-c2nn(-c3ccccc3)cc2C2CC(c3cccs3)=NN2C(=O)CCCC(=O)O)cc1 (stereo unspecified) ?
Scp-1 inhibitor: 89; SUMO1-SIM PPI: inactive; DNMT1 block: inactive; STEP inh: inactive; LMPTP block: inactive

Results for CCC(CC)C(=O)N(C)c1c(C)nc2c(OCc3ccc(OC(F)F)cc3)cccn12 ?
SUMO1-SIM PPI: inactive; DNMT1 block: inactive; STEP inh: inactive; LMPTP block: inactive

What do the screens show for `CC(=O)Nc1ccc(OC(F)(F)C(F)F)c(NC(C)=O)c1`?
Scp-1 inhibitor: inactive; SUMO1-SIM PPI: inactive; DNMT1 block: inactive; STEP inh: inactive; LMPTP block: inactive

Results for Cc1ccc(/C=N/NC(=O)c2cccc(S(=O)(=O)Nc3ccccc3Cl)c2)o1 ?
Scp-1 inhibitor: inactive; SUMO1-SIM PPI: inactive; DNMT1 block: inactive; STEP inh: inactive; LMPTP block: inactive

What do the screens show for `Cc1cc(=O)oc2c1c(C)nn2-c1nn[nH]n1`?
Scp-1 inhibitor: 68; SUMO1-SIM PPI: inactive; DNMT1 block: inactive; STEP inh: inactive; LMPTP block: inactive

How did COc1ccc(NC(=O)c2ccc(CNc3c(N4CCCC4)c(=O)c3=O)cc2)cc1Cl do in these assays?
Scp-1 inhibitor: inactive; SUMO1-SIM PPI: 58.3; DNMT1 block: inactive; STEP inh: inactive; LMPTP block: inactive

What do the screens show for `Cc1ccccc1N(CC(=O)NCCSc1ccccn1)S(=O)(=O)c1ccccc1`?
Scp-1 inhibitor: inactive; SUMO1-SIM PPI: inactive; DNMT1 block: inactive; STEP inh: inactive; LMPTP block: inactive

Results for COc1ccc(CCn2c(C3CCCCC3)nc3c(c(=O)c4ccccc4n3C)c2=O)cc1 ?
Scp-1 inhibitor: inactive; SUMO1-SIM PPI: inactive; DNMT1 block: inactive; STEP inh: 98; LMPTP block: 104

What do the screens show for `C[C@H]1CN([C@@H](C)CO)S(=O)(=O)c2ccc(Br)cc2O[C@@H]1CN(C)C(=O)Cc1cccnc1`?
SUMO1-SIM PPI: inactive; DNMT1 block: inactive; STEP inh: inactive; LMPTP block: inactive

What do the screens show for `Cc1ccc(S(=O)(=O)/N=C2\C=C(Nc3ccc(O)cc3)C(=O)c3ccccc32)cc1`?
Scp-1 inhibitor: inactive; SUMO1-SIM PPI: inactive; DNMT1 block: 52.7; STEP inh: inactive; LMPTP block: inactive

How did O=C1C=C(NCCc2cc(Br)c(O)c(Br)c2)C(=O)c2ncccc21 do in these assays?
Scp-1 inhibitor: inactive; SUMO1-SIM PPI: 41; DNMT1 block: 92; STEP inh: 46; LMPTP block: inactive

What do the screens show for `O=C(O)CN1C(=O)/C(=C\c2cc(Br)ccc2OCc2ccc([N+](=O)[O-])cc2)SC1=S`?
Scp-1 inhibitor: inactive; SUMO1-SIM PPI: inactive; DNMT1 block: 56; STEP inh: inactive; LMPTP block: inactive

What do the screens show for `CC(=O)c1c(C)[nH]c(C(=O)OCC(=O)c2ccc3c(c2)NC(=O)CO3)c1C`?
Scp-1 inhibitor: inactive; SUMO1-SIM PPI: 65; DNMT1 block: inactive; STEP inh: inactive; LMPTP block: inactive

What do the screens show for `COCCN(CC(=O)Nc1cccc(C)c1C)C(=O)c1cc2c(s1)CCC2`?
Scp-1 inhibitor: 61.1; SUMO1-SIM PPI: inactive; DNMT1 block: inactive; STEP inh: inactive; LMPTP block: inactive

What do the screens show for `CC(C)CCNC(=O)NC(=O)COC(=O)c1cc(S(=O)(=O)N2CCOCC2)ccc1N1CCCCC1`?
Scp-1 inhibitor: inactive; SUMO1-SIM PPI: 45; DNMT1 block: inactive; STEP inh: inactive; LMPTP block: inactive

What do the screens show for `Cn1c(=O)c(NCCc2ccccc2)c2c3c(cccc31)C(=O)c1ccccc1-2`?
Scp-1 inhibitor: inactive; SUMO1-SIM PPI: inactive; DNMT1 block: 76; STEP inh: inactive; LMPTP block: inactive

What do the screens show for `O=C(O)CN1C(=O)/C(=C\c2cc(Br)ccc2OCc2ccccc2F)SC1=S`?
Scp-1 inhibitor: inactive; SUMO1-SIM PPI: inactive; DNMT1 block: inactive; STEP inh: inactive; LMPTP block: inactive

What do the screens show for `CCn1cc(C(=O)O)c(=O)c2cc(F)c(N3CCN(S(=O)(=O)c4ccc5c(c4)OCCO5)CC3)cc21`?
Scp-1 inhibitor: inactive; SUMO1-SIM PPI: inactive; DNMT1 block: inactive; STEP inh: inactive; LMPTP block: 62

What do the screens show for `O=C(O)C1C2C=CC(O2)C1C(=O)NCCC1=CCCCC1` (stereo unspecified)?
Scp-1 inhibitor: inactive; SUMO1-SIM PPI: inactive; DNMT1 block: 53; STEP inh: inactive; LMPTP block: inactive
